Source: PubChem BioAssay (Columbia University Molecular Screening Center)
The sample as a whole holds a higher share of hits than the screen did.
Insulin prom act – TRM-6 insulin promoter activation; AID 1296; activation, % at 2 µM; 130,000 tested, 0.81% active; TRM-6 cells (human fetal islet line), insulin promoter eGFP reporter, imaging; plate-scaled: unstimulated 0, stimulated control 100;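 active means activation at 2 µM above a set limit, confirmed on inspection of the cell images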;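 further: share of cells whose green reporter signal exceeds an intensity cutoff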
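Assay system: TRM-6 human fetal islet cells, insulin promoter–eGFP reporter; Also added: 0.75 µM tamoxifen as reporter inducer; Schedule: 15 h tamoxifen pre-treatment, 48 h compound treatment at 37 °C; Signal: fixed-cell fluorescence microscopy, eGFP plus Hoechst; Read-out: percent activation from GFP-positive cell fraction; Control set: stimulated and unstimulated wells.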
Active calls of the source: *.

SMILES | Insulin prom act
O/N=C/c1cc(Cl)ccc1OCc1ccccc1Cl | 0
O=S(=O)(Nc1ccc2c(c1)OCCO2)c1ccc2oc3ccccc3c2c1 | 347
COc1ccccc1NS(=O)(=O)c1cc(NC(=O)Cn2cnc3c2c(=O)n(C)c(=O)n3C)ccc1C | -7
CC(Nc1cc(=O)n(C)c(=O)n1C)c1ccccc1 (configuration not stated) | 0
CC(=O)Oc1cccc(N2C(=O)c3ccc(C(=O)Nc4c[nH]c(=O)[nH]c4=O)cc3C2=O)c1 | 214*
CSc1nccc(-c2nn(-c3ccc(C)cc3)ccc2=O)n1 | -8
O=C(Nc1ccccc1O)c1cccc(S(=O)(=O)N2CCOCC2)c1 | 462*
CCOC(=O)C(C(=O)N1CCOCC1)C1CCCCC1 (configuration not stated) | 286
Cc1ccc(C(=O)N2CCN(C(=O)CN3CCOCC3)C2)cc1 | -4
O=c1c2c(-c3ccc([N+](=O)[O-])cc3)csc2nc2n1CCC2 | 481*
O=C(CCc1nc(-c2ccccc2)no1)Nc1cc(C(F)(F)F)ccc1Cl | -5
COc1ccc(-c2nc(N)n(S(=O)(=O)c3ccc(C)cc3)n2)cc1 | 8
Cc1nnc2c(Oc3ccccc3)nc3ccccc3n12 | 131*
O=C(O)c1ccc(C(=O)Nc2cccc(NC(=O)C3CCCO3)c2)cc1 (configuration not stated) | -6
COc1ccc(OCC(=O)N/N=C(/C)Cc2ccccc2)cc1 | 0
Cc1cc(NC(=O)C(=O)NCCN2CCN(S(C)(=O)=O)CC2)ccc1Br | -6
CC1C(=O)CC(c2ccco2)NC1c1ccco1 (configuration not stated) | 4
COC(=O)c1ccc(-n2nnnc2SC)cc1 | -5
CCN1CCCC1CNS(=O)(=O)c1ccc(C(=O)Nc2ccccc2)cc1 (configuration not stated) | 500*
COc1ccc(C(=O)N/N=c2\oc3ccccc3cc2C(=O)NCc2ccccc2)cc1 | -7
COc1ccc(CNC(=O)CN2C(=O)C3C4C=CC(C4)C3C2=O)cc1 (configuration not stated) | 7
O=C(NCc1ccc(F)cc1)C(C(=O)NCc1ccc(F)cc1)c1ncc(C(F)(F)F)cc1Cl | 0
O=C(N=C1N=C2C=CC=CN2Cc2ccccc21)c1ccc(S(=O)(=O)N2CCOCC2)cc1 | -6
C=CCn1c(COc2cccc3ccc(C)nc23)nnc1SCC(=O)O | 450*
Cc1ccc(NC(=O)CSc2nnc(C3CC3)n2N)cc1S(=O)(=O)N1CCOCC1 | 9
SMILES | Insulin prom act
CC1CC(C)CN(S(=O)(=O)c2cccc(C(=O)OCCN3CCCC3=O)c2)C1 (configuration not stated) | 3
O=C(c1cccn2c(=O)c3ccccc3nc12)N1CCN(Cc2ccc3c(c2)OCO3)CC1 | 7
O=[N+]([O-])c1ccc(Cc2nnc(-c3ccccc3Cl)o2)cc1 | 344*
Cc1cc(NC(=O)c2ccc3c(c2)C(=O)N(C)C3=O)no1 | -7
CC1(C)CC(=O)c2cnc(NC(=O)CSc3nc4ccccc4o3)nc2C1 | 523*
Cc1cc(C)c(NC(=O)CN2CCN3CCCC3C2)c(C)c1 (configuration not stated) | 124
O=C(Nc1nc2c(s1)CCc1ccccc1-2)c1ccco1 | 0
O=[N+]([O-])c1cccc(S(=O)(=O)NCCCN2CCOCC2)c1 | 0
Cc1ccc2nc(/C(C#N)=C\c3ccc(Oc4ccc([N+](=O)[O-])cn4)cc3)[nH]c2c1 | -4
Cn1nnc2cc(C(=O)NCc3ccco3)ccc21 | 7
O=C(NCc1cccc(F)c1)c1noc2c1CCCC2 | 257*
CCNC(=O)C1CCCc2c1[nH]c1ccc(Cl)cc21 (configuration not stated) | 0
COc1ccc2cc3[n+](cc2c1OC)CCc1cc2c(cc1-3)OCO2 | -67
COc1ccc(CCn2c(C)nc3c(c(=O)c4ccccc4n3C)c2=O)cc1 | -3
CN(C)c1ccc(/C=N/N2C(=N)N(c3ccccc3)C(=S)C2=Nc2ccccc2)cc1 | 252
O=C(CCC(=O)OCCCC(F)(F)C(F)(F)F)Nc1ccc(Cl)cc1Cl | 4
COc1ccc2c(c1)O[C@@H](c1cccc(C(F)(F)F)c1)[C@H](OC(=O)NCCc1ccc(OC)c(OC)c1)C2=O | 5
CC(C)n1cc(/C=C(\C#N)S(=O)(=O)c2ccccc2)c2ccccc21 | 9
COc1ccc(NC(=O)C(=O)N/N=C/c2cc(C)n(-c3cccc(Cl)c3Cl)c2C)c(OC)c1 | 0
CCOc1ccc(NS(=O)(=O)c2ccc(OC)c(NC(=O)c3ccc4c(c3)OCCO4)c2)cc1 | 0
CCOc1ccccc1-n1c(=O)c2ccccc2c2ccccc2c1=O | -5
O=C1CCCN1CCCNCC(=O)N1c2ccccc2Sc2ccccc21 | 3
CCOC(=O)c1nn(-c2ccccc2)c2nc(-c3ccc(OC)cc3)c(C#N)c(=O)n12 | 7
Cc1ccc(OCCCC(=O)NC(C)c2ccccc2)cc1 (configuration not stated) | 0
O=C(Nc1ccc(S(=O)(=O)N2CCCCC2)cc1)c1ccc(CN2CCc3ccccc3C2)cc1 | 3
SMILES | Insulin prom act
Cc1cc(Cl)c(OCCN2C(=O)NC(C)(C)C2=O)c(Br)c1 | 538*
Cc1cc(NC(=O)CCCC(=O)NCc2cccs2)no1 | 6
Cn1c(=NC(=O)COc2ccccc2)sc2ccccc21 | 0
CCOC(=O)N1CCN(C(=O)CSc2ccc(-c3ccccc3)nn2)CC1 | 3
Cc1onc(-c2ccccc2Cl)c1C(=O)Nc1ccccc1N1CCOCC1 | 81*
C=CCN1C(=O)C2C3CC(=O)C(c4ccccc43)C2C1=O (configuration not stated) | 8
CCOC(=O)c1ccccc1NC(=O)c1ccc(N(C)S(C)(=O)=O)cc1 | 388
CCN(CCNC(=O)C1CCC(=O)N1Cc1ccc(C)cc1)c1ccccc1 (configuration not stated) | 0
COc1cccc(C(=O)NN/C(C)=C/C(=O)C(F)(F)C(F)(F)C(F)(F)F)c1 | 0
CCOC(=O)C1=C(C)Nc2nc(SCC)[nH]c(=O)c2C1c1ccncc1 (configuration not stated) | 0
Cc1ccc(C(=O)C(C(=O)/C=C/c2ccccc2)=C2SCCCS2)cc1 | 378
COCC(=O)OCC(=O)Nc1cc([N+](=O)[O-])ccc1Cl | 733*
O=C1OC(Cc2ccccn2)C(=O)C1=C1SCCS1 (configuration not stated) | 3
Cc1ccnc(SCC(=O)c2ccc(Br)cc2)c1C#N | -61
Cc1ccc(-c2ccc(=O)n(CC(=O)N3CCN(c4cc(Cl)ccc4C)CC3)n2)cc1 | -9
O=C(NCc1cccnc1)c1cccn1-c1ncc(C(F)(F)F)cc1Cl | -7
O=C(c1ccc(Cn2c(=S)[nH]c3cc4c(cc3c2=O)OCO4)cc1)N1CCN(c2ncccn2)CC1 | 7
Cc1ccc(NS(=O)(=O)c2ccc(CCC(=O)N3CCOCC3)cc2)cc1 | 188
COc1cc(OC)c(C(=O)NNC(=S)NC2CCCCC2)cc1OC | 8
O=C(CN1CCCCC1)Nc1ccc(S(=O)(=O)N2CCOCC2)cc1 | 4
COc1ccc(S(=O)(=O)N(C)CC(=O)NCc2ccco2)cc1 | 6
CCC1SC(N)=NC1=O (configuration not stated) | -19
COc1ccc(NC(=O)CN(c2cccc(C(F)(F)F)c2)S(C)(=O)=O)cc1OC | 7
COc1ccc(CN2C(=O)c3cccnc3C2Nc2cc(Cl)c(OC)cc2OC)cc1 (configuration not stated) | 136*
CCOC(=O)C1CCCN(C(=O)C2CC(=O)N(c3ccc(C)cc3)C2)C1 (configuration not stated) | -15
Cn1nnnc1SCSc1nnnn1C | 625*
O=[N+]([O-])c1ccc(-c2ccc(/C=N/Nc3nc(NCc4ccccc4)nc(N4CCOCC4)n3)o2)cc1 | 200*
NCCCC(N)(C(=O)O)C(F)F (configuration not stated) | 10
